From ChEMBL document CHEMBL1140334, “Synthesis and structure-activity relationships of pyrazine-pyridine biheteroaryls as novel, potent, and selective vascular endothelial growth factor receptor-2 inhibitors” (J Med Chem, 2005)

Tests used:
[1] = target: T1, Vascular endothelial growth factor receptor 2 (Homo sapiens, UniProt P35968); assay: Inhibition of vascular endothelial growth factor receptor 2
Outline: (§1)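 Radiometric kinase assay. Conditions varied slightly per kinase. Stopped with PBS/100 mM EDTA, read by scintillation counting. IC50 by linear regression of % inhibition, mean of at least two determinations.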

[2] = target: T1, Vascular endothelial growth factor receptor 2; assay: Inhibitory concentration (experimental) against vascular endothelial growth factor receptor 2; outline: as §1
[3] = Inhibition of cyclin-dependent kinase 1 activity; outline: as §1
MRC5 = assay: Concentration required to inhibit proliferation of human MRC5 fibroblast cell growth
[4] = Inhibition of protein kinase C gamma; outline: as §1
Insulin receptor = Insulin receptor (Homo sapiens, UniProt P06213); assay: Inhibition of insulin Receptor kinase; outline: as §1
Chain of Insulin receptor (P06213 28-758 limits assumed): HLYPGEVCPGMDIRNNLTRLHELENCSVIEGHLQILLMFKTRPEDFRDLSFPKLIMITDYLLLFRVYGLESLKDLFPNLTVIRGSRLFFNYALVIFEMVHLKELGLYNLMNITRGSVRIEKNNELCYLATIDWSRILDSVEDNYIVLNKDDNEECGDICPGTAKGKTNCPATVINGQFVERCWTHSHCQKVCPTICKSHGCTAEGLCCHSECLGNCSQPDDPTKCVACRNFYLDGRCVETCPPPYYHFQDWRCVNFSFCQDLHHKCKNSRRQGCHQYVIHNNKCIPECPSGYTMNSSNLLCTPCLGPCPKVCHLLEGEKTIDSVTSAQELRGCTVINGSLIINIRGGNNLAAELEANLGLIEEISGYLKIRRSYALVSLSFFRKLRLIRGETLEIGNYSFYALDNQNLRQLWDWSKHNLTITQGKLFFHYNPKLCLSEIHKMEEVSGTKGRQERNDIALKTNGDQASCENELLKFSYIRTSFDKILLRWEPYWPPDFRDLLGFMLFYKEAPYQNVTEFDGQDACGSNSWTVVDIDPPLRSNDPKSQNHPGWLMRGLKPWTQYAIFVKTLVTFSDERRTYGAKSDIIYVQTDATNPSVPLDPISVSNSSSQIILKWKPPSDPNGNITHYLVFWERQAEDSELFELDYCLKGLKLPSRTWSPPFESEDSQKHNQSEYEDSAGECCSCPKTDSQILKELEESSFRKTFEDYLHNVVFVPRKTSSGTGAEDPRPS
Chain of Insulin receptor (P06213 763-1382 limits assumed): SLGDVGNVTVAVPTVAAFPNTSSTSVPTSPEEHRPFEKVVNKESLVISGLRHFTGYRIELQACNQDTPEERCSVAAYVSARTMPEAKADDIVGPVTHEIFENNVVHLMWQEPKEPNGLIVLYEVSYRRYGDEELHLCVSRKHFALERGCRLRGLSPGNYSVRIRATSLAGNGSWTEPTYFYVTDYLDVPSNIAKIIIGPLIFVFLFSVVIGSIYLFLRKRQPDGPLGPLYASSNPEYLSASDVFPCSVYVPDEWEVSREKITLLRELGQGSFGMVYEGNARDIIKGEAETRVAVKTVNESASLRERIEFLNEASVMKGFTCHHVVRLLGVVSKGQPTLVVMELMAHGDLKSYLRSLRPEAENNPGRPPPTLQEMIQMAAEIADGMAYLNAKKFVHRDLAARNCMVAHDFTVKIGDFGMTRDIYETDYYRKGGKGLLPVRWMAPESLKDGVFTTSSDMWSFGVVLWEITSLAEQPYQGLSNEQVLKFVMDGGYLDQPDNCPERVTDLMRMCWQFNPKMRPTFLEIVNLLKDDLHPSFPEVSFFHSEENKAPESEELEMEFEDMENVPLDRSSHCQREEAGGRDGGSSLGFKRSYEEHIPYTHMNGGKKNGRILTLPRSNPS

[5] = Inhibition of protein kinase A; outline: as §1
[6] = target: Cyclin-dependent kinase 4/cyclin D1 (Homo sapiens, UniProt P11802); assay: Inhibition of cyclin dependent kinase 4-cyclinD1; type: protein-complex assay; outline: as §1
Casein kinase I = assay: Inhibition of casein kinase 1; type: protein assay
Casein kinase II = Casein kinase II (Homo sapiens, UniProt P19784+P67870+P68400); assay: Inhibition of casein kinase 2; type: protein-complex assay; outline: as §1
Chain of Casein kinase II (P67870 whole entry): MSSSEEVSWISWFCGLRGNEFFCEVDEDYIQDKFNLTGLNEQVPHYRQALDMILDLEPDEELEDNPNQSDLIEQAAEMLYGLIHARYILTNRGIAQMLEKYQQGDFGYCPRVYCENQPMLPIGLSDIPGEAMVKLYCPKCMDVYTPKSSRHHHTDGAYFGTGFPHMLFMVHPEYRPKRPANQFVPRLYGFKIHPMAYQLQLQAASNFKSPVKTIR
Chain of Casein kinase II (P68400 whole entry): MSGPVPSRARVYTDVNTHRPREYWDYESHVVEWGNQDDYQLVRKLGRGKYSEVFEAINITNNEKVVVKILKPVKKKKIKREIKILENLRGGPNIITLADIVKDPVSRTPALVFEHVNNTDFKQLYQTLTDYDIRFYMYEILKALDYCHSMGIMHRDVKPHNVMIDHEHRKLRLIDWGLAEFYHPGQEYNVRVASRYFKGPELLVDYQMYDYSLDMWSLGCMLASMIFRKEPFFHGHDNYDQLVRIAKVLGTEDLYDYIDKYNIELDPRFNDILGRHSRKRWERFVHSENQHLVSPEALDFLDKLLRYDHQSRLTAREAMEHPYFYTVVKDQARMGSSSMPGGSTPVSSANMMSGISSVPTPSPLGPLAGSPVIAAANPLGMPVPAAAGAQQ
Chain of Casein kinase II (P19784 whole entry): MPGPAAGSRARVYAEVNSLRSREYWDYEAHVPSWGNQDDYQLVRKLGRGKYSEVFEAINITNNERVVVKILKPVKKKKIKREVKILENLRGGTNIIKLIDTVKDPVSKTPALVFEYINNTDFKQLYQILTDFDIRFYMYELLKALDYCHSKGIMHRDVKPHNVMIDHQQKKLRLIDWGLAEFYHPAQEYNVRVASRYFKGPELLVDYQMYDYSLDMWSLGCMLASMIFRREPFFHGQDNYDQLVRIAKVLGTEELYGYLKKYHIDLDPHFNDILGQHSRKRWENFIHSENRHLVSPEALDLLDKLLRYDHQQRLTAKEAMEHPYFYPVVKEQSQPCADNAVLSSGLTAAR

[7] = Inhibition of platelet-derived growth factor receptor; outline: as §1
A-375 [8] = assay: The antitumor activity shown by the compound against A375 human melanoma xenografts growing in nude mice (10 mg/kg, i.p.) in terms of mean day of survival; type: functional, Mus musculus
Outline: (§2)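 Female nude mice carried subcutaneous flank implants of 1 mm3 A375 fragments and were pair-matched on day 1 at tumors of 62-126 mg. Dosing was i.p. once daily for 30 days, in 1.5% Pluronic F108 vehicle; the study ended at day 60. Tumor weight was taken as (w2l)/2. Mice were euthanized at 2.0 g, and MDS was derived from calculated time to endpoint.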

A-375 [9] = assay: The antitumor activity shown by the compound against A375 human melanoma xenografts growing in nude mice (75 mg/kg, i.p.) in terms of mean day of survival; type: functional, Mus musculus; outline: as §2
[10] = target: Glycogen synthase kinase-3 (Homo sapiens, UniProt P49840+P49841); assay: Inhibition of glycogen synthase kinase-3; type: protein assay; outline: as §1
CaM kinase II = CaM kinase II (Homo sapiens, UniProt Q13557+Q13555+Q13554+Q9UQM7); assay: Inhibition of calcium/calmodulin-dependent protein kinase type II; type: protein assay
[11] = target: Mitogen-activated protein kinase 1 (Homo sapiens, UniProt P28482); assay: Inhibition of mitogen-activated protein kinase; outline: as §1
Chain of Mitogen-activated protein kinase 1 (P28482 whole entry): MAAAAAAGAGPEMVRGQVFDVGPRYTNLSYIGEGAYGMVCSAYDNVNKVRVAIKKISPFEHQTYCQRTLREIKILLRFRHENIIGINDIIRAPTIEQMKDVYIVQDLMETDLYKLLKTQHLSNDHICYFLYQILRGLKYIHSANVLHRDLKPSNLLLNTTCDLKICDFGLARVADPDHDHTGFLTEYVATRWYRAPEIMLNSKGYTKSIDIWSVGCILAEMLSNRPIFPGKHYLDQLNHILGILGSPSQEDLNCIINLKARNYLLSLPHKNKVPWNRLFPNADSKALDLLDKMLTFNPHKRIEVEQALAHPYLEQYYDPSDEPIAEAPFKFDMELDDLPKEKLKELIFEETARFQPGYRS

HASMC = assay: Concentration required to inhibit proliferation of HASMC; details: Homo sapiens
HUVEC [12] = assay: Concentration required to inhibit proliferation of HUVEC; details: Homo sapiens
A-375 [13] = assay: Concentration required to inhibit proliferation of A375 human amelanotic melanoma cell growth
HCT-116 = assay: Concentration required to inhibit proliferation of human HCT116 colon cancer cell growth
HeLa = assay: Concentration required to inhibit proliferation of HeLa cell growth; details: Homo sapiens
HUVEC [14] = assay: Concentration inhibiting VEGF stimulated (2 ng/well) HUVE cell proliferation; details: Homo sapiens
[15] = target: Protein kinase C beta type (Homo sapiens, UniProt P05771); assay: Inhibition of protein kinase C beta activity; outline: as §1
Chain of Protein kinase C beta type (P05771 whole entry): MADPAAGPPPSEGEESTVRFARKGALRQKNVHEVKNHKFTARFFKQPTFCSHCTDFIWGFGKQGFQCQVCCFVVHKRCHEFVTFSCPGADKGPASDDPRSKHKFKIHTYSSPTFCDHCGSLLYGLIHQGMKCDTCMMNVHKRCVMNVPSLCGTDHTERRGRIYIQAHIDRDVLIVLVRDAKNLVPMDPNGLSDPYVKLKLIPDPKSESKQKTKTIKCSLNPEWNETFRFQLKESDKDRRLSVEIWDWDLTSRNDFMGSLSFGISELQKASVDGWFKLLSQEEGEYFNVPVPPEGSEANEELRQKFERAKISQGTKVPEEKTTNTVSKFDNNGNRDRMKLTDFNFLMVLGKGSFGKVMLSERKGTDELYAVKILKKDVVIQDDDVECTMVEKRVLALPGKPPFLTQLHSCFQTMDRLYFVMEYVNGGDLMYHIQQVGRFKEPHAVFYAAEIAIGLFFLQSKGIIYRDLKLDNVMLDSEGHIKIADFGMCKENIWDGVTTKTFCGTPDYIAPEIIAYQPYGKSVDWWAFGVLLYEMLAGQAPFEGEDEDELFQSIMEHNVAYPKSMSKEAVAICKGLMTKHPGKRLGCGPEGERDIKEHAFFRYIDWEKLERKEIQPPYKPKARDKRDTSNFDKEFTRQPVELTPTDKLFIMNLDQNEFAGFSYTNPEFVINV

T1 sequence (P35968 whole entry): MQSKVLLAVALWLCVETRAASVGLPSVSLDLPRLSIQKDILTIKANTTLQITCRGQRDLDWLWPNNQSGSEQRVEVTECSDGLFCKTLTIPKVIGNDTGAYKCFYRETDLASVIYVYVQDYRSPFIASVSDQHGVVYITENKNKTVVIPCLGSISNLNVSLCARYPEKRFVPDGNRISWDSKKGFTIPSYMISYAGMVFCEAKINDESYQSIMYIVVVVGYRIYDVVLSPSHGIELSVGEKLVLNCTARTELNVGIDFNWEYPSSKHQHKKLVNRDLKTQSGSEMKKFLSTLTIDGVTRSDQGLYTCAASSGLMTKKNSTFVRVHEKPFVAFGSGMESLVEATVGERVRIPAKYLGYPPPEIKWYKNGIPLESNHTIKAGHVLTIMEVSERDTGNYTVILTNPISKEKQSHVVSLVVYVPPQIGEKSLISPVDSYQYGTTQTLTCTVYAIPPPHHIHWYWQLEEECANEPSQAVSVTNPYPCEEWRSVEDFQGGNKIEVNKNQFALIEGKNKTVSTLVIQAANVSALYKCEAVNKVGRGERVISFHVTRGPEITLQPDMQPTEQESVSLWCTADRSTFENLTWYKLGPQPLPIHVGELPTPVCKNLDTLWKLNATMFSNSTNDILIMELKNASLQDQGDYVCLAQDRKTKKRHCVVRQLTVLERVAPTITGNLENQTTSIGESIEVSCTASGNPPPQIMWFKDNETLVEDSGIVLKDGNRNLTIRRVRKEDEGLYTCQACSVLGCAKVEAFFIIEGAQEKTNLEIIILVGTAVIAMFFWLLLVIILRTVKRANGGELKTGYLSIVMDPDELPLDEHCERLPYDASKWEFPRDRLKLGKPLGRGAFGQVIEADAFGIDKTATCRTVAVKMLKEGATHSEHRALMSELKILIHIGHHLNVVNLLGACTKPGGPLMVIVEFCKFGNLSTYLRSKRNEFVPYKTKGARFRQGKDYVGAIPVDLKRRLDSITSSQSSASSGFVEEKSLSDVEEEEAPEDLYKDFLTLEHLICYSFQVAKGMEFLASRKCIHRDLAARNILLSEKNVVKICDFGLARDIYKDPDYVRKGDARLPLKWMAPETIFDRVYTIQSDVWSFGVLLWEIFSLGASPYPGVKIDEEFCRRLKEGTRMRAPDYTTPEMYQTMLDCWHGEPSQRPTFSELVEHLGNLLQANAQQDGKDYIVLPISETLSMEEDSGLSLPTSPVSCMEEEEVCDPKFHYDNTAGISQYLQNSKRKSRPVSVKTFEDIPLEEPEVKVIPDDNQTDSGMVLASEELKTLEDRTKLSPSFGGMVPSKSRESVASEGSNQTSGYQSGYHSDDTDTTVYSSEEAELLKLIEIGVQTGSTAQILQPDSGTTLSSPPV

Compound	IC50 [1]	IC50 [2]	IC50 [3]	other results
OCCCNc1cncc(-c2cncc(NCc3ccccc3)n2)c1	1.05 µM	1.05 µM	> 10 µM	–
Clc1cccc(Nc2cncc(-c3cncc(NCCCCc4ccncc4)c3)n2)c1	0.266 µM	0.263 µM	10 µM	–
O=C(NCCCO)c1cncc(-c2cncc(Nc3cccc(Cl)c3)n2)c1	2.38 µM	2.4 µM	> 10 µM	–
Clc1cccc(Nc2cncc(-c3cncc(NCCCN4CCCCC4)c3)n2)c1	0.399 µM	0.398 µM	5.38 µM	–
Clc1ccc(Nc2cncc(-c3cncc(NCCCc4ccncc4)c3)n2)cc1Cl	0.189 µM	0.191 µM	> 10 µM	–
O=C(CO)Nc1cncc(-c2cncc(Nc3cccc(Cl)c3)n2)c1	0.346 µM	0.347 µM	> 10 µM	–
CN(C)CCNC(=O)c1cncc(-c2cncc(Nc3cccc(Cl)c3)n2)c1	4.3 µM	4.27 µM	3.69 µM	–
OCCCNc1cncc(-c2cncc(Oc3cccc(Cl)c3)n2)c1	> 10 µM	–	> 10 µM	–
Clc1ccc(Nc2cncc(-c3cncc(NCCCc4ccncc4)c3)n2)cc1	1 µM	1 µM	> 10 µM	–
Clc1cccc(Nc2cncc(-c3cncc(NCCCc4ccccc4)c3)n2)c1	2.28 µM	2.29 µM	> 10 µM	–
O=C(CCCNc1cncc(-c2cncc(Nc3cccc(Cl)c3)n2)c1)N1CCCCC1	0.61 µM	0.617 µM	> 10 µM	–
Clc1cccc(Nc2cncc(-c3cncc(NCC4CCOCC4)c3)n2)c1	0.391 µM	0.389 µM	> 10 µM	–
COCC(=O)Nc1cncc(-c2cncc(Nc3cccc(Cl)c3)n2)c1	0.303 µM	0.302 µM	> 10 µM	–
Clc1cccc(Nc2cncc(-c3cncc(NCCCN4CCOCC4)c3)n2)c1	0.18 µM	0.182 µM	> 10 µM	–
CN(C)CCNc1cncc(-c2cncc(Nc3cccc(Cl)c3)n2)c1	0.105 µM	0.105 µM	> 10 µM	IC50 (MRC5): 2.91 µM; IC50 [4]: 3.96 µM; IC50 (Insulin receptor): > 10 µM; IC50 [5]: > 10 µM; IC50 [6]: > 10 µM; IC50 (Casein kinase I): > 10 µM; IC50 (Casein kinase II): > 10 µM; IC50 [7]: > 10 µM; MDS (A-375 [8]): 22.4; MDS (A-375 [9]): 28.9; IC50 [10]: > 10 µM; IC50 (CaM kinase II): > 10 µM; IC50 [11]: > 10 µM; IC50 (HASMC): 2.77 µM; IC50 (HUVEC [12]): 0.877 µM; IC50 (A-375 [13]): 3.72 µM; IC50 (HCT-116): 8.58 µM; IC50 (HeLa): > 10 µM; IC50 (HUVEC [14]): 0.059 µM; IC50 [15]: > 10 µM
Nc1ncc(NCCCO)cc1-c1cncc(Nc2cccc(Cl)c2)n1	1.36 µM	1.35 µM	> 10 µM	–
OCCCNc1cncc(-c2cncc(Nc3cccc(F)c3)n2)c1	0.168 µM	0.17 µM	> 10 µM	–
OCCCNc1cncc(-c2cncc(Nc3cccc(Cl)c3)n2)c1	–	–	> 10 µM	IC50 (MRC5): 6.6 µM; IC50 [4]: > 10 µM; IC50 [5]: > 10 µM; IC50 (Casein kinase I): > 10 µM; IC50 ([10]; read-out: IC50): 0.478 µM; IC50 (HASMC): 3.87 µM; IC50 (HUVEC [12]): 1.68 µM; IC50 (A-375 [13]): > 10 µM; IC50 (HCT-116): > 10 µM; IC50 (HeLa): > 10 µM; IC50 (HUVEC [14]): 0.164 µM
Clc1cccc(Nc2cncc(-c3cncc(NCCCc4ccncc4)c3)n2)c1	0.076 µM	0.0759 µM	> 10 µM	–

Compound	IC50 [1]	IC50 [2]	IC50 [3]	other results
COc1cccc(Nc2cncc(-c3cncc(NCCCO)c3)n2)c1	0.74 µM	0.741 µM	> 10 µM	–
OCCCNc1cnc(Cl)c(-c2cncc(Nc3cccc(Cl)c3)n2)c1	> 10 µM	–	> 10 µM	–
Clc1cccc(Nc2cncc(-c3cncc(NCCCN4CCNCC4)c3)n2)c1	0.236 µM	0.234 µM	5.62 µM	–
O=C(O)CCCNc1cncc(-c2cncc(Nc3cccc(Cl)c3)n2)c1	0.568 µM	0.575 µM	5.22 µM	–
Clc1cccc(Nc2cncc(-c3cncc(NCCCn4cncn4)c3)n2)c1	0.067 µM	0.0676 µM	> 10 µM	IC50 (MRC5): 6.72 µM; IC50 (Insulin receptor): > 10 µM; IC50 [5]: > 10 µM; IC50 (Casein kinase I): 6.5 µM; IC50 (Casein kinase II): 7.2 µM; IC50 [10]: 0.196 µM; IC50 [11]: > 10 µM; IC50 (HASMC): 2.98 µM; IC50 (HUVEC [12]): 1.07 µM; IC50 (A-375 [13]): 5.16 µM; IC50 (HCT-116): > 10 µM; IC50 (HeLa): 6.06 µM; IC50 (HUVEC [14]): 0.057 µM
COCCC(=O)Nc1cncc(-c2cncc(Nc3cccc(Cl)c3)n2)c1	0.593 µM	0.589 µM	> 10 µM	–
OCCNc1cncc(-c2cncc(Nc3cccc(Cl)c3)n2)c1	0.275 µM	0.275 µM	> 10 µM	–
Nc1cncc(-c2cncc(Nc3cccc(Cl)c3)n2)c1	1.16 µM	1.15 µM	> 10 µM	–
OCCCCNc1cncc(-c2cncc(Nc3cccc(Cl)c3)n2)c1	0.063 µM	0.0631 µM	> 10 µM	IC50 (MRC5): 3.61 µM; IC50 [4]: > 10 µM; IC50 (Insulin receptor): > 10 µM; IC50 [5]: > 10 µM; IC50 (Casein kinase II): > 10 µM; MDS (A-375 [8]): 24; MDS (A-375 [9]): 29.2; IC50 [10]: 4.02 µM; IC50 (CaM kinase II): > 10 µM; IC50 [11]: > 10 µM; IC50 (HASMC): 3.23 µM; IC50 (HUVEC [12]): 1.17 µM; IC50 (A-375 [13]): 6.08 µM; IC50 (HCT-116): > 10 µM; IC50 (HeLa): 5.56 µM; IC50 (HUVEC [14]): 0.063 µM; IC50 [15]: > 10 µM
O=C(COc1ccccc1)Nc1cncc(-c2cncc(Nc3cccc(Cl)c3)n2)c1	> 10 µM	–	> 10 µM	–
Clc1cccc(Nc2cncc(-c3cncc(NCCCc4cccnc4)c3)n2)c1	0.076 µM	0.0759 µM	–	IC50 (MRC5): 3.38 µM; IC50 (Insulin receptor): > 10 µM; IC50 [5]: > 10 µM; IC50 (Casein kinase I): > 10 µM; IC50 (Casein kinase II): > 10 µM; IC50 [7]: 0.876 µM; IC50 [10]: 0.318 µM; IC50 [11]: > 10 µM; IC50 (HASMC): 6.15 µM; IC50 (HUVEC [12]): 1.67 µM; IC50 (A-375 [13]): 2.96 µM; IC50 (HCT-116): 5.05 µM; IC50 (HeLa): 3.06 µM; IC50 (HUVEC [14]): 0.086 µM
O=C(COCc1ccccc1)Nc1cncc(-c2cncc(Nc3cccc(Cl)c3)n2)c1	> 10 µM	–	> 10 µM	–
CN(C)CCCNc1cncc(-c2cncc(Nc3cccc(Cl)c3)n2)c1	0.135 µM	0.135 µM	> 10 µM	–
CN1CCN(CCCNc2cncc(-c3cncc(Nc4cccc(Cl)c4)n3)c2)CC1	0.123 µM	0.123 µM	> 10 µM	–
Clc1cccc(Nc2cncc(-c3cncc(NCCCn4cccn4)c3)n2)c1	0.094 µM	0.0933 µM	> 10 µM	IC50 (MRC5): 3.61 µM; IC50 (Insulin receptor): > 10 µM; IC50 [5]: > 10 µM; IC50 (Casein kinase I): 5.6 µM; IC50 (Casein kinase II): 8.1 µM; IC50 [10]: 0.606 µM; IC50 (CaM kinase II): > 10 µM; IC50 [11]: > 10 µM; IC50 (HASMC): 3 µM; IC50 (HUVEC [12]): 1.39 µM; IC50 (A-375 [13]): 2.84 µM; IC50 (HCT-116): 5.24 µM; IC50 (HeLa): 3.5 µM; IC50 (HUVEC [14]): 0.12 µM
Clc1cccc(Nc2cncc(-c3cncc(NCCOc4ccccc4)c3)n2)c1	> 10 µM	–	> 10 µM	–
OCCCNc1cnc(F)c(-c2cncc(Nc3cccc(Cl)c3)n2)c1	0.251 µM	0.251 µM	> 10 µM	–
CN(C)c1ccc(C(=O)Nc2cncc(-c3cncc(Nc4cccc(Cl)c4)n3)c2)cc1	> 10 µM	–	> 10 µM	–
OCCCNc1cncc(-c2cncc(Nc3ccccc3Cl)n2)c1	1.01 µM	1 µM	> 10 µM	–
